Laboratory results taken from ChEMBL document CHEMBL6078650, “A Phenotypic High-Throughput Screen Identifies Small Molecule Modulators of Endogenous RGS10 in BV-2 Cells” (J Med Chem, 2024).
pEC50: −log10 of the molar value. Activity calls are given as the source filed them. The calls are words filed in the database; no cut-off is given here.

System: BV-2
Assay: Reversal of IFNgamma-induced RGS10 silencing in mouse single close BV-2 cells assessed as increase in of RGS10 mRNA level measured after 24 hrs by qRT-PCR analysis
Format: functional, cell-based
Details: dose 0.5-20 µM
Outline: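 Parental BV-2 cells given IFNγ 10 ng/mL for 24 h with compound 0.5–20 μM; RGS10 mRNA by one-step qRT-PCR (100 ng RNA, 0.4 μM primers; RT 55 °C 10 min, 40 cycles 95 °C/60 °C), Cq values with melt curve.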

Structure (SMILES) | Activity
CCc1cc(-c2csc(S(=O)(=O)Nc3ccc(C)cc3Br)c2)on1 | Dose-dependent-effect; Significant Reversal Achieved At > 5 Um

System: BV-2
Assay: Reversal of IFNgamma-induced RGS10 silencing in mouse single close BV-2 cells assessed as suppression of RGS10 protein level at 20 uM measured after 48 hrs by Western blot analysis
Format: functional, cell-based
Details: not given
Outline: (§1)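 Parental BV-2 cells, IFNγ 10 ng/mL with compound 20 μM for 24 h or 48 h; lysates in Tris/NaCl/Triton/SDS buffer with protease inhibitors, equal protein on 12% SDS-PAGE, goat anti-RGS10 (1:1,000) with β-actin or GAPDH loading control, infrared secondary detection; four independent experiments in duplicate.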

Structure (SMILES) | Activity
CCc1cc(-c2csc(S(=O)(=O)Nc3ccc(C)cc3Br)c2)on1 | Active

System: not listed separately
Assay: Induction of RGS10 expression in mouse single close BV-2 cells assessed as RGS10 protein level by measuring luminescence signal measured after 24 hrs by Nano-Glo HiBit Lytic detection assay
Format: functional
Design: concentration or dose not given beside the values
Details: not given
Outline: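 BV-2-RGS10-HiBiT single-clone cells (CRISPR HiBiT tag at RGS10 C-terminus) in phenol red-free DMEM, 10% ultralow IgG FBS; IFNγ 10 ng/mL final plus compound 1–100 μM, 24 h, 37 °C. GF-AFC viability fluorescence (390/505) read first, then Nano-Glo HiBiT lytic luminescence (LgBiT 1:100, substrate 1:50); RLU/RFU expressed as % of IFNγ alone; 4 independent experiments in triplicate.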

Structure (SMILES) | Activity
CCc1cc(-c2csc(S(=O)(=O)Nc3ccc(C)cc3Br)c2)on1 | 76.8%
CCOc1ccc(-c2nc(C3CC(=O)N(c4ccc(C)cc4)C3)no2)cc1 (centres undefined) | 85.6%
CC1=NS(=O)(=O)N(C)C=C1C(=O)OCc1nc(-c2cccc(F)c2)no1 | 78.9%
O=C(CN1C(=O)NC(c2ccc(Cl)cc2)C2=C1COC2=O)Nc1ccc(F)c(F)c1 (centres undefined) | 69.6%
Cc1oc(-c2ccc(Cl)cc2)nc1CN1CCCC(C(=O)N2CCN(C(=O)c3ccco3)CC2)C1 (centres undefined) | 101.8%
COc1cccc(CNC(=O)c2ccc3c(Cl)c4c(nc3c2)CCCC4)c1 | 104.6%
Cc1cc(C)c2c(=O)cc(CN(Cc3ccccc3)Cc3ccco3)[nH]c2c1 | 98.5%
COCCOC1CCN(C(=O)Nc2ccc(C(=O)OC)cc2)CC1 | 101.2%
Cc1cccc(-n2c(=O)c3c(cc(C)n3C)n(CC(=O)Nc3ccc(C(F)(F)F)cc3)c2=O)c1 | 95.9%
O=C(CN1C(=O)NC(c2ccc(Cl)cc2)C2=C1COC2=O)Nc1cc(F)cc(F)c1 (centres undefined) | 56.8%
Cc1cc(C)cc(Nc2nc(C)cc(=O)n2CC(=O)Nc2cccc(C#N)c2)c1 | 116.1%
Cc1ccc(-n2c(=O)c3c(cc(C)n3C)n(CC(=O)Nc3ccc(Br)cc3F)c2=O)cc1 | 156.8%
O=C(Nc1ccc(F)cc1)c1cc2n(n1)CC(c1ccc3c(c1)OCO3)OC2 (centres undefined) | 113.8%
CCNc1ncnc2sc3c(c12)CCN(Cc1ccncc1)C3 | 97.1%
COc1ccc(C2NC(=O)N(CC(=O)N3CCCCCC3)C3=C2C(=O)OC3)cc1 (centres undefined) | 104.8%

System: BV-2
Assay: Reversal of IFNgamma-induced RGS10 silencing in mouse single close BV-2 cells assessed as suppression of RGS10 protein level at 20 uM measured after 24 hrs by Western blot analysis
Format: functional, cell-based
Details: not given
Outline: as §1

Structure (SMILES) | Activity
CCc1cc(-c2csc(S(=O)(=O)Nc3ccc(C)cc3Br)c2)on1 | inactive
O=C(CN1C(=O)NC(c2ccc(Cl)cc2)C2=C1COC2=O)Nc1ccc(F)c(F)c1 (centres undefined) | inactive
Cc1oc(-c2ccc(Cl)cc2)nc1CN1CCCC(C(=O)N2CCN(C(=O)c3ccco3)CC2)C1 (centres undefined) | inactive
Cc1cc(C)c2c(=O)cc(CN(Cc3ccccc3)Cc3ccco3)[nH]c2c1 | inactive
O=C(CN1C(=O)NC(c2ccc(Cl)cc2)C2=C1COC2=O)Nc1cc(F)cc(F)c1 (centres undefined) | inactive

System: BV-2
Assay: Reversal of IFNgamma-induced inflammatory gene expression in mouse single close BV-2 cells assessed as reversal of iNOS expression at 20 uM measured after 24 hrs by qRT-PCR analysis
Format: functional, cell-based
Details: not given
Outline: (§2)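 BV-2 cells treated 24 h with IFNγ 10 ng/mL with or without compound at 20 μM; iNOS, COX-2 and TNFα mRNA measured by one-step qRT-PCR (100 ng RNA template, 0.4 μM primers, 40 cycles), Cq read each cycle.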

Structure (SMILES) | Activity
CCc1cc(-c2csc(S(=O)(=O)Nc3ccc(C)cc3Br)c2)on1 | Active
O=C(CN1C(=O)NC(c2ccc(Cl)cc2)C2=C1COC2=O)Nc1ccc(F)c(F)c1 (centres undefined) | Active
Cc1oc(-c2ccc(Cl)cc2)nc1CN1CCCC(C(=O)N2CCN(C(=O)c3ccco3)CC2)C1 (centres undefined) | Active
Cc1cc(C)c2c(=O)cc(CN(Cc3ccccc3)Cc3ccco3)[nH]c2c1 | Active
O=C(CN1C(=O)NC(c2ccc(Cl)cc2)C2=C1COC2=O)Nc1cc(F)cc(F)c1 (centres undefined) | Active

System: BV-2
Assay: Reversal of IFNgamma-induced inflammatory gene expression in mouse single close BV-2 cells assessed as reversal of COX-2 expression at 20 uM measured after 24 hrs by qRT-PCR analysis
Format: functional, cell-based
Details: not given
Outline: as §2

Structure (SMILES) | Activity
CCc1cc(-c2csc(S(=O)(=O)Nc3ccc(C)cc3Br)c2)on1 | Active
Cc1cc(C)c2c(=O)cc(CN(Cc3ccccc3)Cc3ccco3)[nH]c2c1 | Active

System: BV-2
Assay: Reversal of IFNgamma-induced inflammatory gene expression in mouse single close BV-2 cells assessed as reversal of TNFalpha expression at 20 uM measured after 24 hrs by qRT-PCR analysis
Format: functional, cell-based
Details: not given
Outline: as §2

Structure (SMILES) | Activity
CCc1cc(-c2csc(S(=O)(=O)Nc3ccc(C)cc3Br)c2)on1 | inactive
O=C(CN1C(=O)NC(c2ccc(Cl)cc2)C2=C1COC2=O)Nc1ccc(F)c(F)c1 (centres undefined) | inactive
Cc1oc(-c2ccc(Cl)cc2)nc1CN1CCCC(C(=O)N2CCN(C(=O)c3ccco3)CC2)C1 (centres undefined) | inactive
Cc1cc(C)c2c(=O)cc(CN(Cc3ccccc3)Cc3ccco3)[nH]c2c1 | inactive
O=C(CN1C(=O)NC(c2ccc(Cl)cc2)C2=C1COC2=O)Nc1cc(F)cc(F)c1 (centres undefined) | inactive

System: not listed separately
Assay: Reversal of IFNgamma-induced RGS10 silencing in mouse single close BV-2 cells assessed as IFN response measured after 24 hrs by Nano-Glo HiBit Lytic detection assay relative to control
Format: functional
Design: concentration or dose not given beside the values
Details: not given
Outline: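 HiBiT-tagged BV-2-RGS10 clone treated with compound at 20 μM plus IFNγ 10 ng/mL for 24 h at 37 °C; viability by GF-AFC fluorescence, then HiBiT lytic luminescence; signal normalized RLU/RFU, expressed as % of IFNγ-alone signal; four independent experiments in triplicate, one-way ANOVA with Dunnett's test.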

Structure (SMILES) | Activity
CCc1cc(-c2csc(S(=O)(=O)Nc3ccc(C)cc3Br)c2)on1 | 206.2%
CCOc1ccc(-c2nc(C3CC(=O)N(c4ccc(C)cc4)C3)no2)cc1 (centres undefined) | 97.4%
CC1=NS(=O)(=O)N(C)C=C1C(=O)OCc1nc(-c2cccc(F)c2)no1 | 94.3%
O=C(CN1C(=O)NC(c2ccc(Cl)cc2)C2=C1COC2=O)Nc1ccc(F)c(F)c1 (centres undefined) | 171.6%
Cc1oc(-c2ccc(Cl)cc2)nc1CN1CCCC(C(=O)N2CCN(C(=O)c3ccco3)CC2)C1 (centres undefined) | 172.8%
COc1cccc(CNC(=O)c2ccc3c(Cl)c4c(nc3c2)CCCC4)c1 | 141.3%
Cc1cc(C)c2c(=O)cc(CN(Cc3ccccc3)Cc3ccco3)[nH]c2c1 | 230.6%
COCCOC1CCN(C(=O)Nc2ccc(C(=O)OC)cc2)CC1 | 106.7%
Cc1cccc(-n2c(=O)c3c(cc(C)n3C)n(CC(=O)Nc3ccc(C(F)(F)F)cc3)c2=O)c1 | 145.1%
O=C(CN1C(=O)NC(c2ccc(Cl)cc2)C2=C1COC2=O)Nc1cc(F)cc(F)c1 (centres undefined) | 186.7%
Cc1cc(C)cc(Nc2nc(C)cc(=O)n2CC(=O)Nc2cccc(C#N)c2)c1 | 102.4%
Cc1ccc(-n2c(=O)c3c(cc(C)n3C)n(CC(=O)Nc3ccc(Br)cc3F)c2=O)cc1 | 90.1%
O=C(Nc1ccc(F)cc1)c1cc2n(n1)CC(c1ccc3c(c1)OCO3)OC2 (centres undefined) | 123.2%
CCNc1ncnc2sc3c(c12)CCN(Cc1ccncc1)C3 | 94%
COc1ccc(C2NC(=O)N(CC(=O)N3CCCCCC3)C3=C2C(=O)OC3)cc1 (centres undefined) | 102.4%

System: not listed separately
Assay: Reversal of IFNgamma-induced RGS10 silencing in mouse single close BV-2 cells assessed as RGS10 protein level by measuring luminescence signal measured after 24 hrs by Nano-Glo HiBit Lytic detection assay
Details: BV-2, 24 h

pEC50 | Structure (SMILES)
4.47 | CCc1cc(-c2csc(S(=O)(=O)Nc3ccc(C)cc3Br)c2)on1
4.63 | O=C(CN1C(=O)NC(c2ccc(Cl)cc2)C2=C1COC2=O)Nc1ccc(F)c(F)c1 (centres undefined)
4.10 | Cc1oc(-c2ccc(Cl)cc2)nc1CN1CCCC(C(=O)N2CCN(C(=O)c3ccco3)CC2)C1 (centres undefined)
4.86 | Cc1cc(C)c2c(=O)cc(CN(Cc3ccccc3)Cc3ccco3)[nH]c2c1
4.51 | O=C(CN1C(=O)NC(c2ccc(Cl)cc2)C2=C1COC2=O)Nc1cc(F)cc(F)c1 (centres undefined)

System: BV-2
Assay: (§3) Reversal of LPS-induced RGS10 silencing in mouse single close BV-2 cells assessed as RGS10 protein level by measuring LPS response measured after 24 hrs by Nano-Glo HiBit Lytic detection assay
Format: functional
Design: concentration or dose not given beside the values
Details: not given
Outline: (§4)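 HiBiT-knock-in BV-2 single clone exposed to LPS at 10 ng/mL final for 24 h at 37 °C in phenol red-free assay medium; RGS10-HiBiT measured by Nano-Glo HiBiT lytic detection (LgBiT 1:100, substrate 1:50), luminescence read after 15 min at room temperature.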

Structure (SMILES) | Activity
Cc1ccc(-n2c(=O)c3c(cc(C)n3C)n(CC(=O)Nc3ccc(Br)cc3F)c2=O)cc1 | inactive

System: not listed separately
Assay: as §3
Format: functional
Design: concentration or dose not given beside the values
Details: not given
Outline: as §4

Structure (SMILES) | Activity
CCc1cc(-c2csc(S(=O)(=O)Nc3ccc(C)cc3Br)c2)on1 | 104.1%
CCOc1ccc(-c2nc(C3CC(=O)N(c4ccc(C)cc4)C3)no2)cc1 (centres undefined) | 104.7%
CC1=NS(=O)(=O)N(C)C=C1C(=O)OCc1nc(-c2cccc(F)c2)no1 | 90.3%
O=C(CN1C(=O)NC(c2ccc(Cl)cc2)C2=C1COC2=O)Nc1ccc(F)c(F)c1 (centres undefined) | 84.1%
Cc1oc(-c2ccc(Cl)cc2)nc1CN1CCCC(C(=O)N2CCN(C(=O)c3ccco3)CC2)C1 (centres undefined) | 116.9%
COc1cccc(CNC(=O)c2ccc3c(Cl)c4c(nc3c2)CCCC4)c1 | 97.4%
Cc1cc(C)c2c(=O)cc(CN(Cc3ccccc3)Cc3ccco3)[nH]c2c1 | 92.8%
COCCOC1CCN(C(=O)Nc2ccc(C(=O)OC)cc2)CC1 | 121.7%
Cc1cccc(-n2c(=O)c3c(cc(C)n3C)n(CC(=O)Nc3ccc(C(F)(F)F)cc3)c2=O)c1 | 113.8%
O=C(CN1C(=O)NC(c2ccc(Cl)cc2)C2=C1COC2=O)Nc1cc(F)cc(F)c1 (centres undefined) | 80.4%
Cc1cc(C)cc(Nc2nc(C)cc(=O)n2CC(=O)Nc2cccc(C#N)c2)c1 | 105.8%
O=C(Nc1ccc(F)cc1)c1cc2n(n1)CC(c1ccc3c(c1)OCO3)OC2 (centres undefined) | 105.3%
CCNc1ncnc2sc3c(c12)CCN(Cc1ccncc1)C3 | 89.5%
COc1ccc(C2NC(=O)N(CC(=O)N3CCCCCC3)C3=C2C(=O)OC3)cc1 (centres undefined) | 87.4%
